In general, mortality refers to the share of the test organisms that died.

Common to all, as to assay type: functional
For assay [1], the system named is Spodoptera litura. Description: Antifeedant activity against third-instar larval stage of Spodoptera litura in compound-treated castor leaves assessed as decrease in diet consumption at 0.5 ug/cm2 after 24 hr by no-choice leaf disk assay relative to acetone-treated control. Further details: scale not given: the % may be the effect or the level left. Put shortly: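 Larvae were reared on castor leaves at 25 ± 2 °C. In a no-choice test, compound in acetone was painted on the abaxial side of castor leaf disks and air-dried. Five freshly molted third-instar larvae, starved 4 h, were placed per Petri dish with wet cotton. There were five replicates. After 24 h, consumed leaf area was read on a leaf area meter. %AF = 100 − (treated/control)×100.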

Assay [2] relates to Earias vittella. Description: Antifeedant activity against third-instar larval stage of Earias vitella assessed as decrease in diet consumption at 0.5 ug/cm3 administered through artificial diet containing Abelmoschus esculentus seed powder after 24 hr relative to acetone-treated control. Further details: scale not given: the % may be the effect or the level left. Put shortly:
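Artificial diet was modified Klein medium with bhendi (Abelmoschus esculentus) seed powder in place of alfalfa. Compound in acetone was mixed into bhendi meal 12 h before diet preparation so the solvent evaporated. One 3 g diet cube was given to five freshly molted third-instar larvae in a muslin-covered container. After 24 h the cubes were weighed. %AF = 100 − (treated/control)×100.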

Assay [3] deals with Spodoptera litura. Description: Insecticidal activity against female adult Spodoptera litura in compound-treated castor leaves assessed as adult longevity time at 0.5 ug/cm2 (reference value: 10 +/- 0.63 days).
Assay [4] concerns Spodoptera litura. Description: Insecticidal activity against male adult Spodoptera litura in compound-treated castor leaves assessed as adult longevity time at 0.5 ug/cm2 (reference value: 9.4 +/- 0.48 days).
The subject of assay [5] is Spodoptera litura. Description: Insecticidal activity against adult Spodoptera litura in compound-treated castor leaves assessed as adult deformity at 0.5 ug/cm2 relative to control.
Assay [6] deals with Spodoptera litura. Description: Insecticidal activity against adult Spodoptera litura in compound-treated castor leaves assessed as adult emergence at 0.5 ug/cm2 relative to control.
Assay [7] concerns Spodoptera litura. Description: Insecticidal activity against pupal stage of Spodoptera litura in compound-treated castor leaves assessed as pupal mortality at 0.5 ug/cm2 relative to control.
Assay [8] concerns Spodoptera litura. Description: Insecticidal activity against pupal stage of Spodoptera litura in compound-treated castor leaves assessed as pupal weight at 0.5 ug/cm2 (reference value: 302.4 +/- 5.9 mg).
Assay [9] concerns Spodoptera litura. Description: Insecticidal activity against pupal stage of Spodoptera litura in compound-treated castor leaves assessed as pupal duration time at 0.5 ug/cm2 (reference value: 9.2 +/- 0.74 days).
The subject of assay [10] is Spodoptera litura. Description: Insecticidal activity against third-instar larval stage of Spodoptera litura in compound-treated castor leaves assessed as larval mortality at 0.5 ug/cm2 relative to control.
In assay [11] the test system is Spodoptera litura. Description: Insecticidal activity against third-instar larval stage of Spodoptera litura in compound-treated castor leaves assessed as total larval duration time at 0.5 ug/cm2 (reference value: 12.4 +/- 0.48 days).
The subject of assay [12] is Earias vittella. Description: Insecticidal activity against female adult Earias vitella assessed as adult longevity time at 0.5 ug/cm3 administered through artificial diet containing Abelmoschus esculentus seed powder (reference value: 8.6 +/- 0.48 days).
The test system of assay [13] is Earias vittella. Description: Insecticidal activity against male adult Earias vitella assessed as adult longevity time at 0.5 ug/cm3 administered through artificial diet containing Abelmoschus esculentus seed powder (reference value: 8.2 +/- 0.4 days).
Assay [14] has as its system Earias vittella. Description: Insecticidal activity against adult Earias vitella assessed as adult deformity at 0.5 ug/cm3 administered through artificial diet containing Abelmoschus esculentus seed powder (reference value: 4%).
The subject of assay [15] is Earias vittella. Description: Insecticidal activity against adult Earias vitella assessed as adult emergence at 0.5 ug/cm3 administered through artificial diet containing Abelmoschus esculentus seed powder (reference value: 88%).
Assay [16] concerns Earias vittella. Description: Insecticidal activity against pupal stage of Earias vitella assessed as pupal mortality at 0.5 ug/cm3 administered through artificial diet containing Abelmoschus esculentus seed powder (reference value: 8%).
Assay [17] relates to Earias vittella. Description: Insecticidal activity against pupal stage of Earias vitella assessed as pupal weight at 0.5 ug/cm3 administered through artificial diet containing Abelmoschus esculentus seed powder (reference value: 88.2 +/- 4.01 mg).
The subject of assay [18] is Earias vittella. Description: Insecticidal activity against pupal stage of Earias vitella assessed as pupal duration time at 0.5 ug/cm3 administered through artificial diet containing Abelmoschus esculentus seed powder (reference value: 6.4 +/- 0.21 days).
Assay [19] has as its system Earias vittella. Description: Insecticidal activity against third-instar larval stage of Earias vitella assessed as larval mortality at 0.5 ug/cm3 administered through artificial diet containing Abelmoschus esculentus seed powder (reference value: 4%).
The subject of assay [20] is Earias vittella. Description: Insecticidal activity against third-instar larval stage of Earias vitella assessed as total larval duration time at 0.5 ug/cm3 administered through artificial diet containing Abelmoschus esculentus seed powder (reference value: 8.2 +/- 0.48 days).

With `C/C=C(\C)C(=O)O[C@H]1C[C@@H](OC(C)=O)[C@@]2(C(=O)OC)CO[C@H]3[C@@H](O)[C@@](C)([C@]45O[C@@]4(C)[C@@H]4C[C@H]5O[C@@H]5OC=C[C@@]54O)[C@H]4[C@]1(CO[C@]4(O)C(=O)OC)[C@@H]32` [AZADIRACHTIN A], the Activity turned out to be 79.2% with Spodoptera litura [1]; 79.2% in the assay with Earias vittella [2]; 28.5% in the assay with Spodoptera litura [5]; 42.8% with Spodoptera litura [6]; 247.2 mg in the assay with Spodoptera litura [8]; 25% with Earias vittella [14]. For the same molecule, the Activity in the assay with Earias vittella [15] stood at 37%; with Earias vittella [17] it was 59.2 mg. The Time in the assay on Spodoptera litura [3] worked out at 7 days; in the assay on Spodoptera litura [4], 7.2 days; in the assay on Spodoptera litura [9], 11 days; in the assay on Spodoptera litura [11] it was 13.9 days; with Earias vittella [12] it was 6.8 days; with Earias vittella [13] it was 6.6 days. In addition, the Time in the assay with Earias vittella [18] came to 8.4 days; with Earias vittella [20] it was 11 days. Further, the results for the mortality at 0.5 µg/cm2 in the assay on Spodoptera litura [7] and in the assay on Spodoptera litura [10] were 28% and 78%, respectively. Besides, the mortality came out at 37.5% in the assay on Earias vittella [16] and 68% in the assay with Earias vittella [19].

The values above are taken from ChEMBL document CHEMBL3046016, “Antifeedant and growth inhibitory effects of some neo-clerodane diterpenoids isolated from Clerodendron species (Verbenaceae) on Earias vitella and Spodoptera litura” (2003).
